Experimental data: ChEMBL document CHEMBL3763086, “Salicylanilide N-monosubstituted carbamates: Synthesis and in vitro antimicrobial activity” (2016)
≈ marks a conversion by molar mass, not a printed value.

Experiments:
Type in all cases: functional
[1] = system: Trichophyton mentagrophytes; assay: Antifungal activity against Trichophyton mentagrophytes 445 after 120 hrs by microbroth dilution method; conditions: Trichophyton mentagrophytes, 445, 120 h
[2] = system: Staphylococcus epidermidis; assay: Antibacterial activity against Staphylococcus epidermidis H 6966/08 after 48 hrs by microbroth dilution method; conditions: H 6966/08, 48 h
In short: (§1)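 Microbroth dilution modified per M07-A07 in Mueller-Hinton broth, pH 7.4 (±0.2). Inoculum in sterile water adjusted to 0.5 McFarland. MIC taken as growth reduction of at least 90% (IC90) versus control, read visually and at 540 nm after 24 and 48 h incubation in the dark.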

[3] = system: Lichtheimia corymbifera; assay: Antifungal activity against Absidia corymbifera 272 after 24 hrs by microbroth dilution method; conditions: Lichtheimia corymbifera, 272, 24 h
[4] = system: Escherichia coli; assay: Antibacterial activity against Escherichia coli CCM 4517 after 24 hrs by microbroth dilution method; conditions: CCM 4517, 24 h; in short: as §1
[5] = system: Nakaseomyces glabratus; assay: Antifungal activity against Candida glabrata 20/I after 48 hrs by microbroth dilution method
[6] = system: Staphylococcus aureus; assay: Antibacterial activity against methicillin-resistant Staphylococcus aureus H 5996/08 after 48 hrs by microbroth dilution method; conditions: H 5996/08, 48 h
In short: (§2)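 Microdilution broth method modified after M07-A07 in Mueller-Hinton broth adjusted to pH 7.4 (±0.2). Inoculum prepared in sterile water to 0.5 McFarland (1.5 × 10^8 CFU/mL). MIC taken as growth reduction versus control (IC95 per table header), read visually and spectrophotometrically at 540 nm after 24 and 48 h incubation in the dark.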

[7] = system: Klebsiella pneumoniae; assay: Antibacterial activity against Klebsiella pneumoniae D 11750/08 after 24 hrs by microbroth dilution method; conditions: D 11750/08, 24 h; in short: as §1
[8] = system: Pichia kudriavzevii; assay: Antifungal activity against Candida krusei E28 after 24 hrs by microbroth dilution method; conditions: E28, 24 h
[9] = system: Klebsiella pneumoniae; assay: Antibacterial activity against ESBL-positive Klebsiella pneumoniae J 14368/08 after 24 hrs by microbroth dilution method; conditions: J 14368/08, 24 h; in short: as §1
[10] = system: Candida tropicalis; assay: Antifungal activity against Candida tropicalis 156 after 24 hrs by microbroth dilution method; conditions: Candida tropicalis, 156, 24 h
[11] = system: Pichia kudriavzevii; assay: Antifungal activity against Candida krusei E28 after 48 hrs by microbroth dilution method; conditions: E28, 48 h
[12] = system: Staphylococcus aureus; assay: Antibacterial activity against Staphylococcus aureus CCM 4516/08 after 48 hrs by microbroth dilution method; conditions: CCM 4516/08, 48 h; in short: as §2
[13] = system: Trichophyton mentagrophytes; assay: Antifungal activity against Trichophyton mentagrophytes 445 after 72 hrs by microbroth dilution method; conditions: Trichophyton mentagrophytes, 445, 72 h
[14] = system: Trichosporon asahii; assay: Antifungal activity against Trichosporon asahii 1188 after 24 hrs by microbroth dilution method; conditions: Trichosporon asahii, 1188, 24 h
[15] = system: Staphylococcus aureus; assay: Antibacterial activity against Staphylococcus aureus CCM 4516/08 after 24 hrs by microbroth dilution method; conditions: CCM 4516/08, 24 h; in short: as §1
[16] = system: Staphylococcus aureus; assay: Antibacterial activity against methicillin-resistant Staphylococcus aureus H 5996/08 after 24 hrs by microbroth dilution method; conditions: H 5996/08, 24 h; in short: as §2
[17] = system: Candida albicans; assay: Antifungal activity against Candida albicans ATCC 44859 after 24 hrs by microbroth dilution method; conditions: ATCC 44859, 24 h
[18] = system: Lichtheimia corymbifera; assay: Antifungal activity against Absidia corymbifera 272 after 48 hrs by microbroth dilution method; conditions: Lichtheimia corymbifera, 272, 48 h
[19] = system: Nakaseomyces glabratus; assay: Antifungal activity against Candida glabrata 20/I after 24 hrs by microbroth dilution method
[20] = system: Enterococcus sp.; assay: Antibacterial activity against Enterococcus sp. J 14365/08 after 24 hrs by microbroth dilution method; conditions: J 14365/08, 24 h; in short: as §1
[21] = system: Candida albicans; assay: Antifungal activity against Candida albicans ATCC 44859 after 48 hrs by microbroth dilution method; conditions: ATCC 44859, 48 h
[22] = system: Escherichia coli; assay: Antibacterial activity against Escherichia coli CCM 4517 after 48 hrs by microbroth dilution method; conditions: CCM 4517, 48 h; in short: as §1
[23] = system: Klebsiella pneumoniae; assay: Antibacterial activity against ESBL-positive Klebsiella pneumoniae J 14368/08 after 48 hrs by microbroth dilution method; conditions: J 14368/08, 48 h; in short: as §1
[24] = system: Enterococcus sp.; assay: Antibacterial activity against Enterococcus sp. J 14365/08 after 48 hrs by microbroth dilution method; conditions: J 14365/08, 48 h; in short: as §1
[25] = system: Staphylococcus epidermidis; assay: Antibacterial activity against Staphylococcus epidermidis H 6966/08 after 24 hrs by microbroth dilution method; conditions: H 6966/08, 24 h; in short: as §1
[26] = system: Candida tropicalis; assay: Antifungal activity against Candida tropicalis 156 after 48 hrs by microbroth dilution method; conditions: Candida tropicalis, 156, 48 h
[27] = system: Klebsiella pneumoniae; assay: Antibacterial activity against Klebsiella pneumoniae D 11750/08 after 48 hrs by microbroth dilution method; conditions: D 11750/08, 48 h; in short: as §1
[28] = system: Trichosporon asahii; assay: Antifungal activity against Trichosporon asahii 1188 after 48 hrs by microbroth dilution method; conditions: Trichosporon asahii, 1188, 48 h

## O=C(Nc1ccccc1)Oc1ccccc1C(=O)Nc1ccccc1
[1]
  MIC: 125 µM (≈ 41.5 µg/mL)
[2]
  MIC: 500 µM (≈ 166 µg/mL)
[3]
  MIC: > 500 µM
[4]
  MIC: > 500 µM
[5]
  MIC: > 500 µM
[6]
  MIC: 500 µM (≈ 166 µg/mL)
[7]
  MIC: > 500 µM
[8]
  MIC: > 500 µM
[9]
  MIC: > 500 µM
[10]
  MIC: > 500 µM
[11]
  MIC: > 500 µM
[12]
  MIC: 500 µM (≈ 166 µg/mL)
[13]
  MIC: 125 µM (≈ 41.5 µg/mL)
[14]
  MIC: > 500 µM
[15]
  MIC: 500 µM (≈ 166 µg/mL)
[16]
  MIC: 500 µM (≈ 166 µg/mL)
[17]
  MIC: > 500 µM
[18]
  MIC: > 500 µM
[19]
  MIC: > 500 µM
[20]
  MIC: > 500 µM
[21]
  MIC: > 500 µM
[22]
  MIC: > 500 µM
[23]
  MIC: > 500 µM
[24]
  MIC: > 500 µM
[25]
  MIC: 500 µM (≈ 166 µg/mL)
[26]
  MIC: > 500 µM
[27]
  MIC: > 500 µM
[28]
  MIC: > 500 µM

## O=C(NCc1ccccc1)Oc1ccccc1C(=O)Nc1ccccc1
[1]
  MIC: 15.6 µM (≈ 5.41 µg/mL)
[2]
  MIC: 500 µM (≈ 173 µg/mL)
[3]
  MIC: > 500 µM
[4]
  MIC: > 500 µM
[5]
  MIC: 250 µM (≈ 86.6 µg/mL)
[6]
  MIC: 500 µM (≈ 173 µg/mL)
[7]
  MIC: > 500 µM
[8]
  MIC: 125 µM (≈ 43.3 µg/mL)
[9]
  MIC: > 500 µM
[10]
  MIC: 125 µM (≈ 43.3 µg/mL)
[11]
  MIC: 125 µM (≈ 43.3 µg/mL)
[12]
  MIC: 250 µM (≈ 86.6 µg/mL)
[13]
  MIC: 15.6 µM (≈ 5.41 µg/mL)
[14]
  MIC: 125 µM (≈ 43.3 µg/mL)
[15]
  MIC: 250 µM (≈ 86.6 µg/mL)
[16]
  MIC: 500 µM (≈ 173 µg/mL)
[17]
  MIC: 125 µM (≈ 43.3 µg/mL)
[18]
  MIC: > 500 µM
[19]
  MIC: 250 µM (≈ 86.6 µg/mL)
[20]
  MIC: > 500 µM
[21]
  MIC: 125 µM (≈ 43.3 µg/mL)
[22]
  MIC: > 500 µM
[23]
  MIC: > 500 µM
[24]
  MIC: > 500 µM
[25]
  MIC: 500 µM (≈ 173 µg/mL)
[26]
  MIC: 125 µM (≈ 43.3 µg/mL)
[27]
  MIC: > 500 µM
[28]
  MIC: 125 µM (≈ 43.3 µg/mL)

## OC(Cn1cncn1)(Cn1cncn1)c1ccc(F)cc1F [FLUCONAZOLE]
[1]
  MIC: 125 µM (≈ 38.3 µg/mL)
[3]
  MIC: > 500 µM
[5]
  MIC: 500 µM (≈ 153 µg/mL)
[8]
  MIC: 125 µM (≈ 38.3 µg/mL)
[10]
  MIC: > 500 µM
[11]
  MIC: 250 µM (≈ 76.6 µg/mL)
[13]
  MIC: 7.81 µM (≈ 2.39 µg/mL)
[14]
  MIC: 250 µM (≈ 76.6 µg/mL)
[17]
  MIC: 0.24 µM (≈ 0.0735 µg/mL)
[18]
  MIC: > 500 µM
[19]
  MIC: 31.2 µM (≈ 9.57 µg/mL)
[21]
  MIC: 0.24 µM (≈ 0.0735 µg/mL)
[26]
  MIC: > 500 µM
[28]
  MIC: 500 µM (≈ 153 µg/mL)

## C[C@@H]1[C@H](O)[C@@H](C)/C=C/C=C/C=C/C=C/C=C/C=C/C=C/[C@H](O[C@@H]2O[C@H](C)[C@@H](O)[C@H](N)[C@@H]2O)C[C@@H]2O[C@](O)(C[C@@H](O)C[C@@H](O)[C@H](O)CC[C@@H](O)C[C@@H](O)CC(=O)O[C@H]1C)C[C@H](O)[C@H]2C(=O)O [AMPHOTERICIN B]
[1]
  MIC: 1.95 µM (≈ 1.8 µg/mL)
[3]
  MIC: 7.81 µM (≈ 7.22 µg/mL)
[5]
  MIC: 1.95 µM (≈ 1.8 µg/mL)
[8]
  MIC: 1.95 µM (≈ 1.8 µg/mL)
[10]
  MIC: 1.95 µM (≈ 1.8 µg/mL)
[11]
  MIC: 1.95 µM (≈ 1.8 µg/mL)
[13]
  MIC: 1.95 µM (≈ 1.8 µg/mL)
[14]
  MIC: 0.49 µM (≈ 0.453 µg/mL)
[17]
  MIC: 0.12 µM (≈ 0.111 µg/mL)
[18]
  MIC: 7.81 µM (≈ 7.22 µg/mL)
[19]
  MIC: 0.98 µM (≈ 0.906 µg/mL)
[21]
  MIC: 0.49 µM (≈ 0.453 µg/mL)
[26]
  MIC: 1.95 µM (≈ 1.8 µg/mL)
[28]
  MIC: 0.98 µM (≈ 0.906 µg/mL)

## CC1(C)S[C@@H]2[C@H](NC(=O)Cc3ccccc3)C(=O)N2[C@H]1C(=O)O [PENICILLIN G]
[2]
  MIC: 250 µM (≈ 83.6 µg/mL)
[4]
  MIC: 125 µM (≈ 41.8 µg/mL)
[6]
  MIC: 125 µM (≈ 41.8 µg/mL)
[7]
  MIC: 500 µM (≈ 167 µg/mL)
[9]
  MIC: > 500 µM
[12]
  MIC: 0.98 µM (≈ 0.328 µg/mL)
[15]
  MIC: 0.98 µM (≈ 0.328 µg/mL)
[16]
  MIC: 62.5 µM (≈ 20.9 µg/mL)
[20]
  MIC: 7.81 µM (≈ 2.61 µg/mL)
[22]
  MIC: 125 µM (≈ 41.8 µg/mL)
[23]
  MIC: > 500 µM
[24]
  MIC: 15.6 µM (≈ 5.22 µg/mL)
[25]
  MIC: 250 µM (≈ 83.6 µg/mL)
[27]
  MIC: 500 µM (≈ 167 µg/mL)
